High-throughput results as filed in PubChem BioAssay.
TLR4 MyD88 comp: inhibitors of TLR4-MyD88 association in cells, primary screen, cell-based, HeLa CL3-4, BLA complementation, FRET ratio. AID 861, 2007. inhibition, % at 8.4 µM. actives 0.18% (n = 200,000). HeLa CL3-4 TLR4/MyD88 BLA complementation. Toll-like receptor 4 (Homo sapiens) + Myeloid differentiation primary response protein …; in the data active = inhibition above about 25%
TLR9-MyD88 block: inhibitors of TLR9-MyD88 association in cells, primary screen, cell-based, CHO, BLA complementation, fluorescence. actives 0.21% (n = 340,000). CCF4 FRET ratio. AID 504734, 2011. inhibition, % at 4.98 µM;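 active = inhibition above the mean over all tested compounds plus 3 SD, cut at about 21% in these data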
NOD2 RIPK2 PPI: NOD2-RIPK2 binding disruptors in cells, primary screen, fluorescence, CHO cells, BLA complementation; CCF4 ratio; inhibition, % at 4.98 µM; actives 0.38% (n = 360,000); AID 624267, 2012; in the data active = inhibition above about 21%
SR-BI uptake up: activators of SR-BI mediated DiI-HDL uptake, primary screen, ldlA[mSR-BI] CHO cells, DiI fluorescence | 3 h; 100 = double the neutral-control signal | activation, % at 12.5 µM | actives 0.096% (n = 320,000) | AID 504775, 2011;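 active = mean replicate activation of at least 60% and every replicate at or above 60%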
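system = CHO ldlA[mSR-BI] cells, LDL receptor-null, SR-BI overexpressing | medium = Ham's F12 with 0.5% BSA, HEPES 25 mM, pH 7.4 | probe or stimulus = DiI-HDL 10 µg/mL | compound dosing = single-point compound dose | incubation = compound exposure 3 h, 37 °C | technique = DiI fluorescence, bottom read | read-out = cell-associated DiI fluorescence as measure of HDL uptake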
SR-BI HDL uptake: inhibitors of SR-BI mediated HDL lipid uptake, primary screen, ldlA[mSR-BI] cells, fluorescence, single point; ldlA[mSR-BI] CHO cells, DiI-HDL uptake fluorescence, 3 h; inhibition, % at 12.5 µM; actives 0.96% (n = 320,000); Scavenger receptor class B member 1 (Mus musculus), Q61009;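 active = mean replicate inhibition of at least 70% and a set share of replicates each scoring 70 or more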
Hep lipid drop: inhibitors of hepatocyte lipid droplet formation, primary screen, imaging, high-throughput imaging, BODIPY stain; AML12 mouse hepatocytes, oleate lipid droplets; inhibition, % at 6.5 µM; actives 0.4% (n = 240,000); AID 1656, 2009;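 active = lipid droplet intensity inhibited by at least 50%, with more than 500 cells counted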
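Material – mouse AML12 hepatocyte cell line, fixed after treatment · Compound dosing – one dose, 6.5 µM compound · Times – compound with oleate, overnight · Measured by – Image-based BODIPY and DAPI two-channel analysis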
TLR9-MyD88 conf: TLR9-MyD88 association inhibitors, retest, confirmation, cell-based, CHO, BLA complementation, fluorescence, triplicate; actives 51% (n = 680); CCF4 FRET ratio; inhibition, % at 4.98 µM; AID 540250, 2011; shares compounds with TLR9-MyD88 block;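 active = mean inhibition across three repeats above about 21% taken from the earlier screen, limit read from the data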;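 note: blue over green emission ratio reports constitutive TLR9 MyD88 association via BLA complementation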
Target sequence (Q9NR96 whole entry, looked up): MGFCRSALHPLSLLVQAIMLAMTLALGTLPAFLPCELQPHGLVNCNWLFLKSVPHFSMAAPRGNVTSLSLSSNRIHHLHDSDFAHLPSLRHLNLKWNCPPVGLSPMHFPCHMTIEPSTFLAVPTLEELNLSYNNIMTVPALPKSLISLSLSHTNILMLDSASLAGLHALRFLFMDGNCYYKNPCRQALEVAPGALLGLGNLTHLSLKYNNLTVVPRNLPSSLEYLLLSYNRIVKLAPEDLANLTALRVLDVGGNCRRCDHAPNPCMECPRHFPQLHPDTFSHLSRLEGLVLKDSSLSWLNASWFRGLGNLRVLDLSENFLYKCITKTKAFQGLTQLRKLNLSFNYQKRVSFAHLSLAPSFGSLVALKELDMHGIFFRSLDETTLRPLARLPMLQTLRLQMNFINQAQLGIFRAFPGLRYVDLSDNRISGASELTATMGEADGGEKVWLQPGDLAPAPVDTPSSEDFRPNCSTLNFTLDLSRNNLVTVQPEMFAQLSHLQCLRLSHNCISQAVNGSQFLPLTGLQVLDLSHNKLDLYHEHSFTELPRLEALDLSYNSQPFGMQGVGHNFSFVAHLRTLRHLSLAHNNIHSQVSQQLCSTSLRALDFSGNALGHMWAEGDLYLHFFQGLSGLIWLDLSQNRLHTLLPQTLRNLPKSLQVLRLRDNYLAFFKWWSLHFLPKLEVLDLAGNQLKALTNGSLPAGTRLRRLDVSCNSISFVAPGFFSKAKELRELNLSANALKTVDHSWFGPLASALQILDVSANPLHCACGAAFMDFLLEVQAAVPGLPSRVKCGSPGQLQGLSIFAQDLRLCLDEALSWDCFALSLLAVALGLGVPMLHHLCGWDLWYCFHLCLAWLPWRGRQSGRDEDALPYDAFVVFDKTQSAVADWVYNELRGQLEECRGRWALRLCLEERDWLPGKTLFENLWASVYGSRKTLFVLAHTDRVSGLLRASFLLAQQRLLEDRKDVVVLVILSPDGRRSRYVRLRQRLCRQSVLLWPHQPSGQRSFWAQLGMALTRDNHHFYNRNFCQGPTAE
BLA counter-1: beta-lactamase reporter inhibitors in CHO cells, artefact control for TLR9-MyD88 binding inhibitor project, cell-based, fluorescence | shares compounds with TLR9-MyD88 block | actives 7% (n = 680) | CHO-BLA cells, CCF4 FRET ratio, BLA reporter | AID 540251, 2011 | inhibition, % at 4.98 µM;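 active = mean inhibition above a 50% cutoff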;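 note: counterscreen of TLR9-MyD88 hits on CMV-driven BLA in CHO-K1 cells; higher means less blue over green ratio so more BLA blockade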
TLR9 CHO tox: CHO cell viability loss – luminescence, single concentration, cytotoxicity control for TLR9-MyD88 binding inhibitor project. inhibition, % at 4.98 µM. TLR9-MyD88 CHO cells cytotoxicity. actives 39% (n = 680). shares compounds with TLR9-MyD88 block. AID 588336, 2011; in the data active = inhibition above about 11%
NOD2 RIPK2 conf: NOD2-RIPK2 binding disruptors, retest, confirmation, fluorescence, CHO cells, BLA complementation, triplicate; inhibition, % at 4.98 µM; shares compounds with NOD2 RIPK2 PPI; actives 70% (n = 1,200); CCF4 FRET;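 active = mean inhibition across replicates above a set limit taken from the earlier primary screen, cut at about 21% in these data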
BLA counter-2: hits BLA reporter in NOD2-RIPK2 inhibitor counterscreen; CHO BLA reporter, CCF4 FRET ratio; inhibition, % at 4.98 µM; actives 57% (n = 1,200); shares compounds with NOD2 RIPK2 PPI;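 active = mean inhibition above the low-control mean inhibition plus three low-control SD, cut at about 11% in these data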
Each line names hits and unclear results; the compound was inactive in the other large screens (follow-up assays come after a bar, where shown). In the library only some 1.6% were active in any assay of this set; here they are far more common.

CCn1c(Cl)c(C=O)s/c1=N\S(=O)(=O)c1ccccc1	TLR9-MyD88 block 48, NOD2 RIPK2 PPI 94 (no result: TLR4 MyD88 comp) | TLR9-MyD88 conf 53 | BLA counter-1 inactive | TLR9 CHO tox 96 | NOD2 RIPK2 conf 98 | BLA counter-2 38
Cc1ccc(CNC(=O)c2cccc3c2C(=O)c2ccc(N4CCCCC4)cc2S3(=O)=O)cc1	TLR9-MyD88 block 25, NOD2 RIPK2 PPI 27 (no result: TLR4 MyD88 comp, Hep lipid drop) | TLR9-MyD88 conf inactive | BLA counter-1 inactive | TLR9 CHO tox inactive | NOD2 RIPK2 conf 31 | BLA counter-2 33
CSCCC(NC(=O)c1ccccc1)C(=O)N1CC=C(c2ccccc2)CC1 (stereo unspecified)	none (no result: TLR4 MyD88 comp)
O=C(NCc1ccc(Cl)s1)C1CCC(=O)N(CCc2cccc(F)c2)C1 (stereo unspecified)	none (no result: TLR4 MyD88 comp)
O=C(CN1C(=O)c2cccc3cccc1c23)Nc1ccccc1C(=O)NCc1ccco1	TLR9-MyD88 block 32, NOD2 RIPK2 PPI 23 (no result: Hep lipid drop) | TLR9-MyD88 conf inactive | BLA counter-1 inactive | TLR9 CHO tox inactive | NOD2 RIPK2 conf 22 | BLA counter-2 22
Cc1cccc(NC(=O)c2ccccc2NC(=O)c2ccco2)c1	none (no result: TLR4 MyD88 comp)
CCS(=O)(=O)c1ncc(Cl)c(C(=O)Nc2ccc(S(=O)(=O)N3CCC(C)CC3)cc2)n1	TLR9-MyD88 block 58, NOD2 RIPK2 PPI 96 (no result: TLR4 MyD88 comp) | TLR9-MyD88 conf 49 | BLA counter-1 inactive | TLR9 CHO tox 99 | NOD2 RIPK2 conf 96 | BLA counter-2 48
Cc1cccc(N2C(=O)c3cccc4c(N)ccc(c34)C2=O)c1	TLR9-MyD88 block 32, NOD2 RIPK2 PPI 35 (no result: TLR4 MyD88 comp) | TLR9-MyD88 conf inactive | BLA counter-1 inactive | TLR9 CHO tox inactive | NOD2 RIPK2 conf 37 | BLA counter-2 44
CC(C)c1nnc(NC(=O)c2nc(S(=O)(=O)Cc3ccccc3)ncc2Cl)s1	TLR9-MyD88 block 22, NOD2 RIPK2 PPI 26 (no result: TLR4 MyD88 comp) | TLR9-MyD88 conf inactive | BLA counter-1 inactive | TLR9 CHO tox 29 | NOD2 RIPK2 conf 37 | BLA counter-2 24
Cn1cc(/C=C/C(=O)c2ccccc2)c2ccccc21	NOD2 RIPK2 PPI 25 (no result: TLR4 MyD88 comp) | NOD2 RIPK2 conf 25 | BLA counter-2 28
CCOC(=O)c1ccc(NC(=O)c2nc(S(=O)(=O)Cc3ccccc3)ncc2Cl)cc1	TLR9-MyD88 block 42, NOD2 RIPK2 PPI 55 (no result: TLR4 MyD88 comp) | TLR9-MyD88 conf 30 | BLA counter-1 inactive | TLR9 CHO tox 99 | NOD2 RIPK2 conf 87 | BLA counter-2 50
CCCCCNC(=O)C(CCc1ccccc1)n1c(=O)c(-c2cc3ccccc3[nH]2)nc2ccccc21 (stereo unspecified)	NOD2 RIPK2 PPI 44 (no result: TLR4 MyD88 comp, TLR9-MyD88 block, SR-BI uptake up, SR-BI HDL uptake, Hep lipid drop) | NOD2 RIPK2 conf 41 | BLA counter-2 66
COc1nn(-c2ccccc2)c(=O)c(Cl)c1Cl	NOD2 RIPK2 PPI 27 (no result: TLR4 MyD88 comp) | NOD2 RIPK2 conf 27 | BLA counter-2 inactive
O=C(OCC(=O)c1c[nH]c2ccccc12)c1cccc([N+](=O)[O-])c1	none (no result: TLR4 MyD88 comp, Hep lipid drop)
CCCCCNC(=O)C(c1cccc2ccccc12)n1c(=O)c(-c2cc3ccccc3[nH]2)nc2ccccc21 (stereo unspecified)	NOD2 RIPK2 PPI 42 (no result: TLR4 MyD88 comp, TLR9-MyD88 block, SR-BI uptake up, SR-BI HDL uptake, Hep lipid drop) | NOD2 RIPK2 conf 36 | BLA counter-2 64
CSc1cccc(NC(=O)NNC(=O)C2CCN(S(=O)(=O)N(C)C)CC2)c1	none (no result: TLR4 MyD88 comp)
CCC(Oc1cc(Cl)ccc1Cl)C(=O)N1CCCN(C)CC1 (stereo unspecified)	none (no result: TLR4 MyD88 comp)
COc1ccc(NC(=S)NNc2ccc(C(=O)O)cc2)cc1	none (no result: TLR4 MyD88 comp)
CSc1nnc(NC(=O)c2nc(S(=O)(=O)Cc3ccccc3)ncc2Cl)s1	none (no result: TLR4 MyD88 comp)
O=C(N/N=C/c1ccccn1)c1ccc(Br)o1	none (no result: Hep lipid drop)
O=C(Nc1ccncc1)c1ccc2c(c1)S(=O)(=O)c1ccccc1C2=O	none
CN(CC(=O)Nc1ccccc1C(F)(F)F)C(=O)c1cc(-c2cccs2)nn1-c1ccccc1	none (no result: TLR4 MyD88 comp, Hep lipid drop)
COc1ccc(NC(=O)c2cc(C)nc3ccccc23)cc1S(=O)(=O)N1CCOCC1	none (no result: TLR4 MyD88 comp, Hep lipid drop)
O=c1sc(/C=N/Nc2ccccc2)c(Cl)n1Cc1ccccc1	NOD2 RIPK2 PPI 29 | NOD2 RIPK2 conf inactive | BLA counter-2 inactive
CCC(C)[C@H](NC(=O)N1CCCCCC1)C(=O)OC (stereo partly specified)	none (no result: TLR4 MyD88 comp, TLR9-MyD88 block, SR-BI uptake up, SR-BI HDL uptake)
CC(C)CCN1C(=O)c2cccc3c(N)ccc(c23)C1=O	TLR9-MyD88 block 55, NOD2 RIPK2 PPI 70 (no result: TLR4 MyD88 comp, Hep lipid drop) | TLR9-MyD88 conf 33 | BLA counter-1 inactive | TLR9 CHO tox inactive | NOD2 RIPK2 conf 64 | BLA counter-2 70
COCCNC(=S)N/N=C/c1ccc(-c2ccc([N+](=O)[O-])cc2)o1	NOD2 RIPK2 PPI 31 (no result: TLR4 MyD88 comp, SR-BI uptake up, SR-BI HDL uptake) | NOD2 RIPK2 conf 44 | BLA counter-2 47
Cc1ccc(C2C=C(c3ccccc3)Nc3nc(N4C(=O)CCC4=O)nn32)cc1 (stereo unspecified)	NOD2 RIPK2 PPI 45 (no result: TLR9-MyD88 block) | NOD2 RIPK2 conf 33 | BLA counter-2 35
COc1ccc(-c2oc(=O)c3cc(OC)c(OC)cc3c2/C=C/c2ccc(OC(C)=O)cc2)cc1	none (no result: TLR4 MyD88 comp, Hep lipid drop)
Nc1c(C(=O)Nc2ccc(Br)cc2)sc2nc(-c3ccco3)ccc12	TLR9-MyD88 block 36, NOD2 RIPK2 PPI 26 (no result: Hep lipid drop) | NOD2 RIPK2 conf 67 | BLA counter-2 66
CCN(c1ccccc1)S(=O)(=O)c1ccc(Cl)c(NC(=O)CNC(C)c2ccccc2)c1 (stereo unspecified)	none (no result: TLR4 MyD88 comp, Hep lipid drop)
O=C(N/N=C/c1c(O)n(-c2ccc(Cl)cn2)c(=O)c2ccccc12)C1CC1	none
Cc1ccc(NC(=O)c2nc(S(=O)(=O)Cc3ccccc3C)ncc2Cl)cc1C	TLR9-MyD88 block 41, NOD2 RIPK2 PPI 97 (no result: TLR4 MyD88 comp) | TLR9-MyD88 conf 35 | BLA counter-1 inactive | TLR9 CHO tox 83 | NOD2 RIPK2 conf 86 | BLA counter-2 33
